Published values from different studies.
Protocols differ between the studies behind these lines.
RIPK1: Receptor-interacting serine/threonine-protein kinase 1 (RIPK1, Homo sapiens, UniProt Q13546)
Maoa: Amine oxidase [flavin-containing] A (Maoa, Rattus norvegicus, UniProt P21396)
GAK: Cyclin-G-associated kinase (GAK, Homo sapiens, UniProt O14976)
Genome polyprotein protease: Genome polyprotein, protease (Hepatitis C virus genotype 1b, UniProt Q9WMX2)
AMY2: Pancreatic alpha-amylase (AMY2, Sus scrofa, UniProt P00690)
PADI3: Protein-arginine deiminase type-3 (PADI3, Homo sapiens, UniProt Q9ULW8)
KRAS G12C: GTPase KRas (KRAS, Homo sapiens, UniProt P01116, G12C)

| Structure (SMILES) | target | assay | conditions | measurement | result |
| --- | --- | --- | --- | --- | --- |
| Cc1ccc(C(=O)Nc2ccc(CN3CCN(C)CC3)c(C(F)(F)F)c2)cc1C#Cc1cnc2cccnn12 | RIPK1 | enzyme activity, inhibitor | 23.5 nM | remaining activity | 86% |
| COc1cc(Cl)c(C(=O)N[C@@H](CN[C@H]2CC[C@@H](N)CC2)Cc2ccc(C#N)cc2)cc1-c1ccc(CN[C@H](C)c2ccc(C)cc2)o1 | RIPK1 | enzyme activity, inhibitor | 1 µM | remaining activity | 96% |
| NCc1ccc(C(F)(F)F)cc1 | Maoa | enzyme activity, substrate | pH 7.5 | Km | 194 µM |
| CS(=O)(=O)c1ccc(Nc2ccnc3ccc(C(F)(F)F)cc23)cc1 | GAK | thermal stability, DSF | 10 µM | ΔTm | 0.2 °C |
| COc1ccc(CN)cc1 | Maoa | enzyme activity, substrate | pH 7.5 | Km | 80 µM |
| O=c1oc2c(O)c(O)cc3c(=O)oc4c(O)c(O)cc1c4c23 | Genome polyprotein protease | enzyme activity, inhibitor, fluorescence | – | IC90 | < 10000 nM |
| Cc1cc(NS(=O)(=O)c2ccc(N=NN(O)c3ccccc3)cc2)no1 | AMY2 | enzyme activity, inhibitor | 300 µg/mL | inhibition | 73.7% |
| CC(C)(C)n1nnc([C@H](CCCNC(=N)CF)NC(=O)c2ccccc2C(=O)O)n1 | PADI3 | enzyme activity, inhibitor | – | kinact/KI | 261 M⁻¹ s⁻¹ |
| C=CC(=O)Nc1cccc(-c2noc([C@@]3(C)CCCc4sc(N)c(C#N)c43)n2)c1 | KRAS G12C | cell-free assay, inhibitor | – | kinact | 0.000306 s⁻¹ |
| COc1cc(C=CC(=O)CC(c2ccc(N(C)C)cc2)n2ccnc2)ccc1O (stereo not drawn) | AMY2 | enzyme activity, inhibitor, absorbance | 2.5 µg/mL | inhibition | 67.3% |
| CCN(O)N=Nc1ccc(S(=O)(=O)Nc2cc(C)on2)cc1 | AMY2 | enzyme activity, inhibitor | 20 µg/mL | inhibition | 26.3% |
| Cn1c2c(c3ccc(Cl)c(Cl)c31)C(C#N)C1(CCNCC1)NC2=O (racemic) | Serine/threonine-protein kinase DCLK1 (DCLK1, Homo sapiens, UniProt O15075) | thermal stability, DSF | 10 µM | ΔTm | 0.9 °C |
| Fc1cccc(Nc2ccnc3ccc(C(F)(F)F)cc23)c1 | GAK | thermal stability, DSF | 10 µM | ΔTm | 4.3 °C |
| Cc1cccc(N(O)N=Nc2ccc(S(=O)(=O)Nc3onc(C)c3C)cc2)c1 | AMY2 | enzyme activity, inhibitor | 120 µg/mL | inhibition | 31.6% |
| COc1ccc(Nc2ccnc3ccc(C(F)(F)F)cc23)cc1OC | GAK | thermal stability, DSF | 10 µM | ΔTm | 3.4 °C |
| C=CC(=O)Nc1ccc(-c2noc([C@@]3(C)CCCc4sc(N)c(C#N)c43)n2)cc1 | KRAS G12C | cell-free assay, inhibitor | – | kinact | 0.000194 s⁻¹ |
| CCCN(O)N=Nc1ccc(S(=O)(=O)Nc2cc(C)on2)cc1 | AMY2 | enzyme activity, inhibitor | 60 µg/mL | inhibition | 21.1% |
| CN1CCN(C(=O)c2ccc3cc(CCNc4ccnc5ccc(C#N)cc45)ccc3c2)CC1 | Cyclin-dependent kinase 19, with cyclin C (CDK19, Homo sapiens, UniProt Q9BWU1) | binding, TR-FRET | – | kon | 939000 M⁻¹ s⁻¹ |
| CC(C)(C)n1nnc([C@H](CCCNC(=N)CCl)NC(=O)c2ccccc2C(=O)O)n1 | PADI3 | enzyme activity, inhibitor | – | kinact/KI | 292 M⁻¹ s⁻¹ |
| COc1cc(C=Cc2cc(-c3ccc(N(C)C)cc3)nc(O)n2)ccc1O | AMY2 | enzyme activity, inhibitor, absorbance | 5 µg/mL | inhibition | 72.4% |

| Structure (SMILES) | target | assay | conditions | measurement | result |
| --- | --- | --- | --- | --- | --- |
| N=C(CF)NCCC[C@H](NC(=O)c1ccc(-c2ccccc2)cc1)c1nn[nH]n1 | PADI3 | enzyme activity, inhibitor | – | kinact/KI | 5.08 M⁻¹ s⁻¹ |
| C=CC(=O)N1CCN(c2cccc(-c3noc([C@@]4(C)CCCc5sc(N)c(C#N)c54)n3)c2)CC1 | KRAS G12C | cell-free assay, inhibitor | – | kinact | 8.33e-05 s⁻¹ |
| CS(=O)(=O)c1cccc(Nc2ccnc3ccc(C(F)(F)F)cc23)c1 | GAK | thermal stability, DSF | 10 µM | ΔTm | 0.3 °C |
| COc1cc(Nc2cnc(C#N)c(O[C@H](C)CN(C)C)n2)ncc1-c1cnn(C)c1 | Eukaryotic translation initiation factor 2-alpha kinase 3 (EIF2AK3, Homo sapiens, UniProt Q9NZJ5) | enzyme activity, inhibitor, radiometric | 10 µM | remaining activity | 93% |
| COc1cc(C=CC(=O)CC(c2ccc([N+](=O)[O-])cc2)n2ccnc2)ccc1O (stereo not drawn) | AMY2 | enzyme activity, inhibitor, absorbance | 2.5 µg/mL | inhibition | 62.6% |
| CC(C)(C)n1nnc([C@H](CCCNC(=N)CF)NC(=O)c2ccccc2)n1 | PADI3 | enzyme activity, inhibitor | – | kinact/KI | 8.67 M⁻¹ s⁻¹ |
| FC(F)(F)c1ccc2nccc(Nc3ccc4c(c3)OCCO4)c2c1 | GAK | thermal stability, DSF | 10 µM | ΔTm | 1.5 °C |
| CN(O)N=Nc1ccc(S(=O)(=O)Nc2nccs2)cc1 | AMY2 | enzyme activity, inhibitor | 120 µg/mL | inhibition | 42.1% |
| CCCOc1ccc(OC)c(F)c1C(=O)c1ccc(C(=O)N[C@@H]2CNC[C@H]2NC(=O)c2ccc3[nH]ncc3c2)cc1 | Serine/threonine-protein kinase MRCK beta (CDC42BPB, Homo sapiens, UniProt Q9Y5S2) | enzyme activity, inhibitor | 0.75 µM | remaining activity | 7% |
| COc1cc(Nc2ccnc3ccccc23)cc(OC)c1OC | GAK | thermal stability, DSF | 10 µM | ΔTm | 4.4 °C |
| Cc1noc(NS(=O)(=O)c2ccc(N=NN(C)O)cc2)c1C | AMY2 | enzyme activity, inhibitor | 20 µg/mL | inhibition | 21.1% |
| FC(F)(F)c1cccc(Nc2ccnc3ccc(C(F)(F)F)cc23)c1 | GAK | thermal stability, DSF | 10 µM | ΔTm | 1.3 °C |
| O=C1O[C@H]2[C@@H]3OC(=O)c4cc(O)c(O)c(O)c4-c4c(O)c(O)c5oc(=O)c6c(c(O)c(O)c7oc(=O)c4c5c76)-c4c(cc(O)c(O)c4O)C(=O)OC[C@H]3OC(O)[C@@H]2OC(=O)c2cc(O)c(O)c(O)c2-c2c1cc(O)c(O)c2O (mixture of isomers) | Genome polyprotein protease | enzyme activity, inhibitor, fluorescence | – | IC90 | ~2500 nM |
| CC(C)(C)n1nnc([C@H](CCCNC(=N)CCl)NC(=O)c2ccc(-c3ccccc3)cc2)n1 | PADI3 | enzyme activity, inhibitor | – | kinact/KI | 82.3 M⁻¹ s⁻¹ |
| N#Cc1ccccc1Nc1ccnc2ccc(C(F)(F)F)cc12 | GAK | thermal stability, DSF | 10 µM | ΔTm | 0.6 °C |
| Cc1noc(NS(=O)(=O)c2ccc(N=NN(O)c3ccccc3)cc2)c1C | AMY2 | enzyme activity, inhibitor | 240 µg/mL | inhibition | 63.2% |
| Nc1ncnc2occ(-c3ccc(NC(=O)Nc4cc(C(F)(F)F)ccc4F)cc3)c12 | Cyclin-dependent kinase 4, with cyclin D1 (CDK4, Homo sapiens, UniProt P11802) | cell-free assay, inhibitor | 20 µM | remaining signal | 17% |
| Cc1cccc(N(O)N=Nc2ccc(S(=O)(=O)Nc3nccs3)cc2)c1 | AMY2 | enzyme activity, inhibitor | 60 µg/mL | inhibition | 21.1% |
| N=C(CCl)NCCC[C@H](NC(=O)c1ccc(-c2ccccc2)cc1)c1nn[nH]n1 | PADI3 | enzyme activity, inhibitor | – | kinact/KI | 131 M⁻¹ s⁻¹ |
